Measured values of several laboratories.
Compare with care: the assays were run in different laboratories.
FLT3 R834Q: Receptor-type tyrosine-protein kinase FLT3 (FLT3, Homo sapiens, UniProt P36888, R834Q)
FLT3: Receptor-type tyrosine-protein kinase FLT3 (FLT3, Homo sapiens, UniProt P36888)
FLT3 D835H: Receptor-type tyrosine-protein kinase FLT3 (FLT3, Homo sapiens, UniProt P36888, D835H)
FLT3 ITD: Receptor-type tyrosine-protein kinase FLT3 (FLT3, Homo sapiens, UniProt P36888, ITD)
FLT3 N841I: Receptor-type tyrosine-protein kinase FLT3 (FLT3, Homo sapiens, UniProt P36888, N841I)
FLT3 autoinhibited: Receptor-type tyrosine-protein kinase FLT3, autoinhibited (FLT3, Homo sapiens, UniProt P36888)
FLT3 D835V: Receptor-type tyrosine-protein kinase FLT3 (FLT3, Homo sapiens, UniProt P36888, D835V)
FLT3 D835Y: Receptor-type tyrosine-protein kinase FLT3 (FLT3, Homo sapiens, UniProt P36888, D835Y)

For `CN(CCCC(F)(F)F)c1nccc(-c2cnn3ncccc23)n1`, the remaining binding was 100% (FLT3 R834Q; binding; 1 µM).
`O=C(c1ccc(Nc2ncc(Cl)c(-c3cc4ccccc4s3)n2)cc1)N1CCC(N2CCCC2)CC1` gave a remaining binding of 2.5% (FLT3; binding, competition with immobilised ligand; 1 µM).
With `O=C(Nc1c[nH]nc1C(=O)NC1CCNCC1)c1cc(F)cc(F)c1` the remaining binding was 100% (FLT3 D835H; binding, competition with immobilised ligand; 1 µM).
For `O=c1nc(-c2ccccn2)sc2ccccc12`, the remaining binding was 100% (FLT3 R834Q; binding, competition with immobilised ligand; 1 µM).
`O=C(NCCCN1CCOCC1)c1ccc(Nc2nccc(-c3cc4ccccc4s3)n2)cc1` gave a remaining binding of 50% (FLT3 ITD; binding, competition with immobilised ligand; 1 µM).
The remaining binding of `Cn1nc(C(=O)NCc2ccc(C(=O)O)cc2)cc1-c1ccc2[nH]ccc2c1` is reported as 100% (FLT3 N841I; cell-free assay, competition with immobilised ligand; 0.1 µM).
`COc1cnc(Nc2cccc(S(N)(=O)=O)c2)nc1N1CCN(c2ccccc2)CC1` gave a remaining binding of 91% (FLT3 autoinhibited; binding, competition with immobilised ligand; 1 µM).
For `C=CC(=O)N1CCC(C(=O)NCC(=O)N2CCN(c3nc(-c4cnc(N)nc4C(F)F)nc(N4CCOCC4)n3)CC2)CC1`, the remaining binding was 100% (FLT3 N841I; binding, competition with immobilised ligand; 1 µM).
The remaining binding of `c1cnn2ncc(-c3ccnc(N4CCC45COC5)n3)c2c1` is reported as 85% (FLT3; binding; 1 µM).
The remaining binding of `COc1ncc2cc3ccccc3nc2c1C#N` is reported as 100% (FLT3 N841I; cell-free assay, competition with immobilised ligand; 5 µM).
`Cc1cnc(Nc2ccc(C(=O)N3CCC(N4CCCC4)CC3)cc2)nc1-c1cc2ccccc2s1` has a remaining binding of 0.6% (FLT3 D835V; binding, competition with immobilised ligand; 1 µM).
For `C[C@@H](c1ccc(-n2cnc3c(N)ncnc32)cc1)N1CCc2nn(C)c(Cc3ccccc3)c2C1=O`, the remaining binding was 94% (FLT3 D835H; binding, competition with immobilised ligand; 0.1 µM).
The remaining binding of `CNC(=O)[C@@H]1CC[C@@H](n2c(-c3ccc4cnccc4c3)nc3ccc(C(=O)NCc4cccc(C(N)=O)c4)cc32)C1` is reported as 100% (FLT3 D835H; binding, competition with immobilised ligand; 1 µM).
With `O=C(NCC1CCOCC1)c1n[nH]cc1NC(=O)c1c(F)cccc1F` the remaining binding was 78% (FLT3 autoinhibited; binding, competition with immobilised ligand; 1 µM).
`Cc1nccc(COC(=O)N2C[C@@H]3[C@@H](CNC(=O)c4ccc5[nH]nnc5c4)[C@@H]3C2)n1` has a remaining binding of 93% (FLT3 autoinhibited; cell-free assay, competition with immobilised ligand; 1 µM).
With `O=C(c1ccc(Nc2ncc(Cl)c(-c3ccc(Cl)s3)n2)cc1)N1CCC(N2CCCC2)CC1` the remaining binding was 5.3% (FLT3 R834Q; binding, competition with immobilised ligand; 1 µM).
`c1ccc(N2CCN(Cc3nc4ccccc4[nH]3)CC2)nc1` gave a remaining binding of 100% (FLT3 ITD; binding, competition with immobilised ligand; 1 µM).
`CCN1CCN(Cc2ccc(C(=O)Nc3ccc(C)c(Oc4ccc5c(c4)CC(=O)N5)c3)cc2C(F)(F)F)CC1` has a remaining binding of 41% (FLT3; binding, competition with immobilised ligand; 1 µM).
`Cc1cnn2ncc(-c3ccnc(N(C)C)n3)c2c1` gave a remaining binding of 98% (FLT3; binding; 1 µM).
With `CNCc1ccccc1-c1csc([C@@H](C)Nc2nc(C)nc3cc(OC)c(OC)cc23)c1` the remaining binding was 89% (FLT3 ITD; cell-free assay, competition with immobilised ligand; 1 µM).
`O=C(c1ccc(Nc2nccc(-c3cc4ccccc4s3)n2)cc1)N1CCC(N2CCCC2)CC1` gave a remaining binding of 3.6% (FLT3 N841I; binding, competition with immobilised ligand; 1 µM).
For `Nc1ncc2c(n1)-c1c([nH]c3ccc(C#CC4CC4)cc13)CCCC2`, the remaining binding was 88% (FLT3 D835H; binding, competition with immobilised ligand; 1 µM).
`c1cncc(-c2cccc(Nc3nccc(NC4CCCCC4)n3)c2)c1` has a remaining binding of 0% (FLT3 D835V; binding, competition with immobilised ligand; 10 µM).
With `CO[C@H]1CC[C@H](CNc2ccc(S(=O)(=O)NC(=O)c3ccc(N4CCN(CC5=C(c6ccc(Cl)cc6)CC(C)(C)CC5)CC4)cc3Oc3cnc4[nH]ccc4c3)cc2[N+](=O)[O-])CC1` the remaining binding was 100% (FLT3 D835V; cell-free assay, competition with immobilised ligand; 1 µM).
For `COc1cnc(Nc2cccc(S(N)(=O)=O)c2)nc1N1CCN(c2ccccc2)C(=O)C1`, the remaining binding was 97% (FLT3; binding, competition with immobilised ligand; 1 µM).
`N[C@H]1CCN(c2nccc(-c3cnn4ncccc34)n2)C1` has a remaining binding of 92% (FLT3 D835H; binding; 1 µM).
With `O=C(NCCCN1CCOCC1)c1ccc(Nc2ncc(Cl)c(-c3ccc(Cl)s3)n2)cc1` the remaining binding was 1.8% (Receptor-type tyrosine-protein kinase FLT3 (FLT3, Homo sapiens, UniProt P36888, D835V/ITD); binding, competition with immobilised ligand; 1 µM).
`C[C@H](c1ccnc(Nc2nc3ccc(-c4cc(N(C)C)ncn4)cc3[nH]2)c1)N1CCN(C(=O)CC(F)(F)F)CC1` gave a remaining binding of 42% (Receptor-type tyrosine-protein kinase FLT3 (FLT3, Homo sapiens, UniProt P36888, F691L/ITD); cell-free assay, competition with immobilised ligand; 0.1 µM).
`C[C@H]1CCN(c2nccc(-c3cnn4ncccc34)n2)C1` has a remaining binding of 81% (FLT3 D835Y; binding; 1 µM).
`CCS(=O)(=O)c1cc2cc(C[C@@](O)(CC(C)(C)c3ccc(F)cc3C(N)=O)C(F)(F)F)[nH]c2cn1` gave a remaining binding of 99% (FLT3 D835Y; cell-free assay, competition with immobilised ligand; 1 µM).
The remaining binding of `CN(C)c1ncc(F)c(-c2cnn3ncccc23)n1` is reported as 100% (Receptor-type tyrosine-protein kinase FLT3 (FLT3, Homo sapiens, UniProt P36888, K663Q); binding; 1 µM).
